# Measured values collected from several papers.
# Compare with care: the assays were run in different laboratories.
# Target: Tau-tubulin kinase 1 (TTBK1, Homo sapiens, UniProt Q5TCY1)
# Effect on: enzyme activity
# Action: inhibitor
SMILES,assay,conditions,endpoint,result
Cc1sc(C(=O)NC2COC2)cc1-n1cc(NC(=O)Nc2c(F)cccc2Cl)cn1,,10 µM,remaining activity,113%
COc1cc(Cl)c(C(=O)N[C@@H](CN[C@H]2CC[C@@H](N)CC2)Cc2ccc(C#N)cc2)cc1-c1ccc(CN[C@H](C)c2ccc(C)cc2)o1,,1 µM,remaining activity,99%
COc1cc(Nc2cnc(C#N)c(O[C@H](C)CN(C)C)n2)ncc1-c1cnn(C)c1,radiometric,1 µM,remaining activity,98%
CN1CC(Oc2cnc(C#N)cc2-c2ccn3nc(NC(=O)C4CC4)cc3c2)C1,,1 µM,inhibition,1%
Cc1ccc(C(=O)NCc2ccsc2)cc1C#Cc1cn(C(C)C)c2ncnc(N)c12,,1 µM,activity vs control,104%
O=C(Nc1cnn(-c2csc(C(=O)NC3COC3)c2)c1)Nc1c(F)cccc1Cl,,5 µM,remaining activity,82.3%
COc1cc(/C=C/C(=O)CC(=O)/C=C/c2ccc(O)c(OC)c2)ccc1O,,1 µM,activity vs control,102%
CC(C)(O)[C@H]1CC[C@H](Nc2ccc3ncc(-c4cccc(C(F)(F)F)c4)n3n2)CC1,,1 µM,remaining activity,95.8%
